Reference: ChEMBL document CHEMBL1153438, “Synthesis and biological evaluation of novel conjugates of podophyllotoxin and 5-FU as antineoplastic agents” (Bioorg Med Chem, 2009)
Calls of active or inactive are those of the source. The calls are words filed in the database; no cut-off is given here.

How the values were obtained:
K562 = test: Cytotoxicity against human K562 cells after 48 hrs by MTT assay; assay type: functional, cell-based; conditions: K562, 48 h
Procedure, shortened: (§1)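 MTT assay in HL-60 and K562 leukemia cells. Cells were seeded at 6000–10,000 per well, then treated in triplicate with a concentration gradient for 48 h at 37 °C. IC50 was taken from the dose–response curve as the average of triplicates.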

AGS = test: Cytotoxicity against human AGS cells after 72 hrs by SRB method; assay type: functional, cell-based
Procedure, shortened: (§2)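 SRB assay in AGS and A549 solid tumour cells. Cells were seeded at 6000–10,000 per well, then exposed in triplicate to a concentration gradient for 72 h at 37 °C. IC50 was read from the dose–response curve as the average of triplicates.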

HL-60 = test: Cytotoxicity against human HL60 cells after 48 hrs by MTT assay; assay type: functional, cell-based; conditions: HL-60, 48 h; procedure, shortened: as §1
A549 = test: Cytotoxicity against human A549 cells after 72 hrs by SRB method; assay type: functional, cell-based; conditions: A549, 72 h; procedure, shortened: as §2
[1] = Octanol-water partition coefficient, log P of the compound; assay type: physicochemical
Procedure, shortened: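 Octanol–water partition coefficient; each reported P is the average of three measurements.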

Calf thymus DNA = test: Binding affinity to calf thymus DNA after 24 hrs by circular dichroism; assay type: nucleic-acid assay; conditions: Bos taurus
Procedure, shortened: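 CT DNA dissolved and annealed in 10 mM PBS pH 7.2, then mixed with compound at 0, 10, 20 or 50 µg/mL. Mixtures were incubated 24 h at 37 °C in the dark. CD spectra were recorded from 200–320 nm in 1 cm quartz cells, with compound-only solutions in PBS as blanks.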

Plasma [2] = test: Metabolic stability in human plasma at 1 ug/ml within 24 hrs; assay type: ADME, cell-free
Procedure, shortened: (§3)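 Compound (100 µg/mL stock in acetonitrile, 1.0 mL) was added to 4.0 mL preincubated human plasma, mouse plasma or pH 7.4 phosphate buffer and held at 37 °C. Protein was precipitated with cold acetonitrile and the sample centrifuged. Supernatant was analysed by C18 HPLC with CH3CN/H2O 45:55 at 1.0 mL/min.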

Plasma [3] = test: Metabolic stability in mouse plasma at 1 ug/ml after 2 hrs; assay type: ADME, cell-free; procedure, shortened: as §3
[4] = Stability at pH 7.4 PBS at 1 ug/ml within 8 hrs; assay type: physicochemical; conditions: buffer, pH 7.4, 8 h; procedure, shortened: as §3
[5] = Stability at pH 7.4 PBS at 1 ug/ml after 8 hrs; assay type: physicochemical; conditions: buffer, pH 7.4, 8 h; procedure, shortened: as §3

Compound | IC50 (K562) [µM] | IC50 (AGS) [µM] | IC50 (HL-60) [µM] | IC50 (A549) [µM] | logP [1] | Activity (Calf thymus DNA) | Stability (Plasma [2]) | Stability (Plasma [3]) | Stability [4] | Stability [5]
COc1cc([C@@H]2c3cc4c(cc3[C@@H](N[C@H](C(=O)OCCCn3cc(F)c(=O)[nH]c3=O)[C@@H](C)O)[C@H]3COC(=O)[C@H]23)OCO4)cc(OC)c1O | 30.8 | 141 | 23.2 | 6.95 | -0.12 |  |  |  |  | 
COc1cc([C@@H]2c3cc4c(cc3[C@@H](N[C@@H](Cc3ccc(O)cc3)C(=O)OCCCn3cc(F)c(=O)[nH]c3=O)[C@H]3COC(=O)[C@H]23)OCO4)cc(OC)c1O | 28.6 | 115 | 26.6 | 21.7 | 0.07 |  |  |  |  | 
COc1cc([C@@H]2c3cc4c(cc3[C@@H](N[C@@H](Cc3ccccc3)C(=O)OCCCn3cc(F)c(=O)[nH]c3=O)[C@H]3COC(=O)[C@H]23)OCO4)cc(OC)c1O | 5.8 | 23.6 | 0.31 | 0.48 | 0.65 |  |  |  |  | 
CC[C@H](C)[C@H](N[C@@H]1c2cc3c(cc2[C@@H](c2cc(OC)c(O)c(OC)c2)[C@H]2C(=O)OC[C@@H]21)OCO3)C(=O)OCCCn1cc(F)c(=O)[nH]c1=O | 5.1 | 56.2 | 0.24 | 0.18 | 0.59 |  |  |  |  | 
COc1cc([C@@H]2c3cc4c(cc3[C@@H](N[C@@H](CC(C)C)C(=O)OCCCCCn3cc(F)c(=O)[nH]c3=O)[C@H]3COC(=O)[C@H]23)OCO4)cc(OC)c1O | 6 | 23.5 | 0.31 | 0.53 | 0.51 |  |  |  |  | 
COc1cc([C@@H]2c3cc4c(cc3[C@@H](N[C@@H](CC(C)C)C(=O)OCCCn3cc(F)c(=O)[nH]c3=O)[C@H]3COC(=O)[C@H]23)OCO4)cc(OC)c1O | 9.5 | 59.2 | 0.13 | 0.01 | 0.33 |  |  |  |  | 
COc1cc([C@@H]2c3cc4c(cc3[C@@H](N[C@@H](CC(C)C)C(=O)OCCCCn3cc(F)c(=O)[nH]c3=O)[C@H]3COC(=O)[C@H]23)OCO4)cc(OC)c1O | 5.3 | 34.5 | 0.73 | < 0.01 | 0.35 |  |  |  |  | 
COc1cc([C@@H]2c3cc4c(cc3[C@@H](N[C@@H](Cc3ccccc3)C(=O)OCCCCn3cc(F)c(=O)[nH]c3=O)[C@H]3COC(=O)[C@H]23)OCO4)cc(OC)c1O | 9.2 | 23.7 | 0.42 | 0.3 | 0.43 |  |  |  |  | 
COc1cc([C@@H]2c3cc4c(cc3[C@@H](N[C@@H](Cc3ccccc3)C(=O)OCCCCCn3cc(F)c(=O)[nH]c3=O)[C@H]3COC(=O)[C@H]23)OCO4)cc(OC)c1O | 13.2 | 38.8 | 0.04 | < 0.01 | 0.29 | Active | Stable | Unstable | Stable | Unstable
COc1cc([C@@H]2c3cc4c(cc3[C@@H](N[C@@H](C)C(=O)OCCCn3cc(F)c(=O)[nH]c3=O)[C@H]3COC(=O)[C@H]23)OCO4)cc(OC)c1O | 19.5 | 40.4 | 22.3 | 2.59 | -0.07 |  |  |  |  | 
O=c1[nH]cc(F)c(=O)[nH]1 [FLUOROURACIL] | > 100 | > 100 |  |  |  |  |  |  |  | 
COc1cc([C@@H]2c3cc4c(cc3[C@@H](N[C@H](C(=O)OCCCn3cc(F)c(=O)[nH]c3=O)C(C)C)[C@H]3COC(=O)[C@H]23)OCO4)cc(OC)c1O | 13.5 | 62.5 | 5.8 | 1.92 | 0.34 |  |  |  |  | 
COc1cc([C@@H]2c3cc4c(cc3[C@@H](N[C@@H](CCSC)C(=O)OCCCn3cc(F)c(=O)[nH]c3=O)[C@H]3COC(=O)[C@H]23)OCO4)cc(OC)c1O | 8.8 | 24.8 | 0.99 | 0.29 | 0.23 |  |  |  |  | 
COc1cc([C@@H]2c3cc4c(cc3[C@H](O)[C@H]3COC(=O)[C@H]23)OCO4)cc(OC)c1OC [PODOFILOX] | > 100 | 50.8 | 2.75 | 7.38 | 0.69 |  |  |  |  | 
